In brackets after ≈: the same amount, converted by molar mass. *1 amine or outer side, *2 acyl side, *3 side chain or, on linkers, in order; H or OH if unused. Where a SMILES comes first, the peptide text is derived from it. Bridges are numbered along the chain shown (N, C = ends). [ ]: non-standard residue; d: D form. The star is where a group is joined. X1 = O=C1C[C@@H](C(=O)[*:2])N([*:1])C[C@H]1CS[C@@H]1CN2CCC1CC2; NMePhe(4-NMe2) = CN[C@@H](Cc1ccc(N(C)C)cc1)C(=O)O; Picolinoyl(3-OH) = O=C(c1ncccc1O)*; Phg = N[C@H](C(=O)O)c1ccccc1; dAbu = CC[C@@H](N)C(=O)O
Tests used:
[1] = system: Staphylococcus epidermidis; experiment: Antibacterial activity was determined against Staphylococcus epidermis 56500 strain after incubation at 37 degrees C for 18 h; format: functional
Staphylococcus aureus [2] = experiment: Antibacterial activity was determined against Staphylococcus aureus FDA 209-P strain after incubation at 37 degrees C for 18 h; format: functional
Streptococcus pyogenes = experiment: Antibacterial activity was determined against Streptococcus pyogenes G-36 strain after incubation at 37 degrees C for 18 h; format: functional
Streptococcus mitis = experiment: Antibacterial activity was determined against Streptococcus mitis IID685 strain after incubation at 37 degrees C for 18 h; format: functional
Escherichia coli = experiment: Antibacterial activity was determined against Escherichia coli NIHJ strain after incubation at 37 degrees C for 18 h; format: functional
Streptococcus pneumoniae [3] = experiment: Antibacterial activity was determined against Streptococcus pneumoniae J-24 strain after incubation at 37 degrees C for 18 h; format: functional
Enterococcus faecalis = experiment: Antibacterial activity was determined against Enterococcus faecalis ATCC 19433 strain after incubation at 37 degrees C for 18 h; format: functional; conditions: ATCC 19433, 18 h
Pseudomonas aeruginosa = experiment: Antibacterial activity was determined against Pseudomonas aeruginosa PAO1 strain after incubation at 37 degrees C for 18 h; format: functional
Klebsiella pneumoniae = experiment: Antibacterial activity was determined against Klebsiella pneumoniae type II strain after incubation at 37 degrees C for 18 h; format: functional
Streptococcus pneumoniae [4] = experiment: Antibacterial activity was determined against clinically isolated penicillin resistant Streptococcus pneumoniae (PRSP) strains (50 strains); Range= 1-4; format: functional
[5] = Mortality was determined after 50 mg/kg dose administered intravenously to 5-week old male mice at a speed of 0.2 mL/min counted on day 7 for total 2 mice; format: ADME, organism-based; parameters: dose 50 mg/kg, route intravenous; conditions: mouse, in vivo, iv
Outline: (§1)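 Male Slc:ddY mice, 5 weeks old. Compound dissolved in 0.1 N NaOH in saline at varied concentrations and given as a single IV injection at 0.2 mL/min, total volume 10 mL/kg body weight. Deaths counted on day 7 and reported as dead/tested.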

[6] = Mortality was determined after 150 mg/kg dose administered intravenously to 5-week old male mice at a speed of 0.2 mL/min counted on day 7 for total 2 mice; format: ADME, organism-based; parameters: dose 150 mg/kg, route intravenous; conditions: mouse, in vivo, iv; outline: as §1
[7] = Mortality was determined after 100 mg/kg dose administered intravenously to 5-week old male mice at a speed of 0.2 mL/min counted on day 7 for total 2 mice; format: ADME, organism-based; parameters: dose 100 mg/kg, route intravenous; conditions: mouse, in vivo, iv; outline: as §1
[8] = Solubility was determined in water; format: physicochemical
Streptococcus pneumoniae [9] = experiment: Antibacterial activity was determined against clinically isolated penicillin resistant Streptococcus pneumoniae (PRSP) strains (50 strains); format: functional
Enterococcus sp. [10] = experiment: Antibacterial activity was determined against clinically isolated vancomycin-A resistant enterococci (VRE) strains (33 strains); format: functional
Enterococcus sp. [11] = experiment: Antibacterial activity was determined against clinically isolated vancomycin-B resistant enterococci (VRE) strains (10 strains); format: functional
Staphylococcus aureus [12] = experiment: Antibacterial activity was determined against clinically isolated Levofloxacin-methicillin resistant Staphylococcus aureus (LVFX-r MRSA) strains (74 strains); format: functional
[13] = Mortality was determined after 50 mg/kg dose administered intravenously to 5-week old male mice at a speed of 0.2 mL/min counted on day 7 for total 5 mice; format: ADME, organism-based; parameters: dose 50 mg/kg, route intravenous; conditions: mouse, in vivo, iv; outline: as §1
Enterococcus sp. [14] = experiment: Antibacterial activity was determined against clinically isolated vancomycin-A resistant Enterococci (VRE) strains (33 strains); format: functional
Outline: (§2)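 Twofold broth microdilution in Mueller–Hinton broth, inoculum about 10^5 CFU per well. Plates incubated 18 h at 37 °C. MIC taken as the lowest concentration preventing visible growth. Organisms were clinical resistant Gram-positive isolates.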

Enterococcus sp. [15] = experiment: Antibacterial activity was determined against clinically isolated vancomycin-B resistant Enterococci (VRE) strains (10 strains); format: functional; outline: as §2
Staphylococcus aureus [16] = experiment: Antibacterial activity was determined against clinically isolated Levofloxacin-methicillin resistant Staphylococcus aureus (LVFX-r MRSA) strains (74 strains); Range= 0.5-128 ug/mL; format: functional; outline: as §2

SMILES	MIC [1]	MIC (Staphylococcus aureus [2])	MIC (Streptococcus pyogenes)	MIC (Streptococcus mitis)	MIC (Escherichia coli)	MIC (Streptococcus pneumoniae [3])	MIC (Enterococcus faecalis)	MIC (Pseudomonas aeruginosa)	MIC (Klebsiella pneumoniae)	MIC50 (Streptococcus pneumoniae [9])	MIC90 (Streptococcus pneumoniae [9])	MIC50 (Enterococcus sp. [10])	MIC90 (Enterococcus sp. [10])	MIC50 (Enterococcus sp. [11])	MIC90 (Enterococcus sp. [11])	MIC50 (Staphylococcus aureus [12])	MIC90 (Staphylococcus aureus [12])	further results
COc1c(N2C[C@@H]3CCCN[C@@H]3C2)c(F)cc2c(=O)c(C(=O)O)cn(C3CC3)c12 [MOXIFLOXACIN]	0.1 µg/mL (≈ 0.249 µM)	0.013 µg/mL (≈ 0.0324 µM)	0.2 µg/mL (≈ 0.498 µM)	0.1 µg/mL (≈ 0.249 µM)	≤ 3 ng/mL	0.025 µg/mL (≈ 0.0623 µM)	0.2 µg/mL (≈ 0.498 µM)	0.2 µg/mL (≈ 0.498 µM)	0.025 µg/mL (≈ 0.0623 µM)									
CC1(C)S[C@@H]2[C@H](NC(=O)Cc3ccccc3)C(=O)N2[C@H]1C(=O)O [PENICILLIN G]																		MIC (Streptococcus pneumoniae [4]): 4 µg/mL (≈ 12 µM)
Cc1c(N2CC[C@@H](CN)C2)c(F)c(N)c2c(=O)c(C(=O)O)cn(C3C[C@@H]3F)c12 (single isomer, unassigned)	0.006 µg/mL (≈ 0.0153 µM)	≤ 0.003 µg/mL	0.013 µg/mL (≈ 0.0331 µM)	0.006 µg/mL (≈ 0.0153 µM)	13 ng/mL (≈ 0.0331 µM)	0.013 µg/mL (≈ 0.0331 µM)	0.025 µg/mL (≈ 0.0637 µM)	0.1 µg/mL (≈ 0.255 µM)	0.1 µg/mL (≈ 0.255 µM)									Dead [5]: 2; Dead [6]: 2; Dead [7]: 2; solubility [8]: 404 µg/mL (≈ 1030 µM)
COc1c(N2CCNC(C)C2)c(F)cc2c(=O)c(C(=O)O)cn(C3CC3)c12 (centres undefined) [GATIFLOXACIN]	0.2 µg/mL (≈ 0.533 µM)	0.05 µg/mL (≈ 0.133 µM)	0.39 µg/mL (≈ 1.04 µM)	0.2 µg/mL (≈ 0.533 µM)	6 ng/mL (≈ 0.016 µM)	0.2 µg/mL (≈ 0.533 µM)	0.39 µg/mL (≈ 1.04 µM)	0.39 µg/mL (≈ 1.04 µM)	0.05 µg/mL (≈ 0.133 µM)	0.25 µg/mL (≈ 0.666 µM)	0.25 µg/mL (≈ 0.666 µM)	16 µg/mL (≈ 42.6 µM)	32 µg/mL (≈ 85.2 µM)	2 µg/mL (≈ 5.33 µM)	16 µg/mL (≈ 42.6 µM)	4 µg/mL (≈ 10.7 µM)	32 µg/mL (≈ 85.2 µM)	
CC(=O)NCC1CN(c2ccc(N3CCOCC3)c(F)c2)C(=O)O1 (single isomer, unassigned) [LINEZOLID]										0.5 µg/mL (≈ 1.48 µM)	0.5 µg/mL (≈ 1.48 µM)	2 µg/mL (≈ 5.93 µM)	2 µg/mL (≈ 5.93 µM)	2 µg/mL (≈ 5.93 µM)	2 µg/mL (≈ 5.93 µM)	2 µg/mL (≈ 5.93 µM)	2 µg/mL (≈ 5.93 µM)	
CC(=O)N[C@@H]1[C@H](Oc2c3cc4cc2Oc2ccc(cc2Cl)[C@@H](O[C@@H]2O[C@@H](CO)[C@@H](O)[C@H](O)[C@@H]2NC(C)=O)[C@@H]2NC(=O)[C@H](NC(=O)[C@@H]4NC(=O)[C@H]4NC(=O)[C@@H](Cc5ccc(c(Cl)c5)O3)NC(=O)[C@H](N)c3ccc(O)c(c3)Oc3cc(O)cc4c3)c3ccc(O)c(c3)-c3c(O[C@H]4O[C@H](CO)[C@@H](O)[C@@H](O)[C@@H]4O)cc(O)cc3[C@@H](C(=O)O)NC2=O)O[C@@H](CO)[C@@H](O)[C@@H]1O										0.25 µg/mL (≈ 0.141 µM)	0.5 µg/mL (≈ 0.283 µM)	32 µg/mL (≈ 18.1 µM)	64 µg/mL (≈ 36.2 µM)	1 µg/mL (≈ 0.566 µM)	2 µg/mL (≈ 1.13 µM)	0.5 µg/mL (≈ 0.283 µM)	1 µg/mL (≈ 0.566 µM)	
CN[C@H](CC(C)C)C(=O)N[C@H]1C(=O)N[C@@H](CC(N)=O)C(=O)N[C@H]2C(=O)N[C@H]3C(=O)N[C@H](C(=O)N[C@H](C(=O)O)c4cc(O)cc(O)c4-c4cc3ccc4O)[C@H](O)c3ccc(c(Cl)c3)Oc3cc2cc(c3O[C@@H]2O[C@H](CO)[C@@H](O)[C@H](O)[C@H]2O[C@H]2C[C@](C)(N)[C@H](O)[C@H](C)O2)Oc2ccc(cc2Cl)[C@H]1O [VANCOMYCIN]										0.5 µg/mL (≈ 0.345 µM)	0.5 µg/mL (≈ 0.345 µM)	> 128 µg/mL	> 128 µg/mL	> 128 µg/mL	> 128 µg/mL	1 µg/mL (≈ 0.69 µM)	2 µg/mL (≈ 1.38 µM)	
Cc1c(N2C[C@H](F)[C@@H](C3(N)CC3)C2)c(F)c(N)c2c(=O)c(C(=O)O)cn([C@@H]3C[C@@H]3F)c12	≤ 0.003 µg/mL	≤ 0.003 µg/mL	≤ 0.003 µg/mL	≤ 0.003 µg/mL	≤ 3 ng/mL	≤ 0.003 µg/mL	0.013 µg/mL (≈ 0.0298 µM)	0.2 µg/mL (≈ 0.458 µM)	0.013 µg/mL (≈ 0.0298 µM)									Dead [13]: 0; Dead [6]: 2; Dead [7]: 2
NCC[C@H](O)C(=O)N[C@@H]1C[C@H](N)[C@@H](O[C@H]2O[C@H](CN)CC[C@H]2N)[C@H](O)[C@H]1O[C@H]1O[C@H](CO)[C@@H](O)[C@H](N)[C@H]1O [ARBEKACIN]										16 µg/mL (≈ 29 µM)	32 µg/mL (≈ 57.9 µM)	16 µg/mL (≈ 29 µM)	64 µg/mL (≈ 116 µM)	32 µg/mL (≈ 57.9 µM)	> 128 µg/mL	8 µg/mL (≈ 14.5 µM)	32 µg/mL (≈ 57.9 µM)	
CO/N=C1\CN(c2nc3c(cc2F)c(=O)c(C(=O)O)cn3C2CC2)CC1CN (centres undefined) [GEMIFLOXACIN]										0.03 µg/mL (≈ 0.077 µM)	0.06 µg/mL (≈ 0.154 µM)					2 µg/mL (≈ 5.14 µM)	32 µg/mL (≈ 82.2 µM)	MIC50 (Enterococcus sp. [14]): 4 µg/mL (≈ 10.3 µM); MIC90 (Enterococcus sp. [14]): 32 µg/mL (≈ 82.2 µM); MIC50 (Enterococcus sp. [15]): 1 µg/mL (≈ 2.57 µM); MIC90 (Enterococcus sp. [15]): 2 µg/mL (≈ 5.14 µM)
C[C@H]1COc2c(N3CCN(C)CC3)c(F)cc3c(=O)c(C(=O)O)cn1c23.C[C@H]1COc2c(N3CCN(C)CC3)c(F)cc3c(=O)c(C(=O)O)cn1c23.O [LEVOFLOXACIN]																		MIC (Staphylococcus aureus [16]): 128 µg/mL
O=C(O)c1cn(C2CC2)c2cc(N3CCNCC3)c(F)cc2c1=O [CIPROFLOXACIN]	0.2 µg/mL (≈ 0.604 µM)	0.05 µg/mL (≈ 0.151 µM)	1.56 µg/mL (≈ 4.71 µM)	0.78 µg/mL (≈ 2.35 µM)	≤ 3 ng/mL	0.39 µg/mL (≈ 1.18 µM)	0.78 µg/mL (≈ 2.35 µM)	0.05 µg/mL (≈ 0.151 µM)	0.025 µg/mL (≈ 0.0754 µM)									
CCN(CC)CCS(=O)(=O)[C@@H]1CCN2C(=O)c3coc(n3)CC(=O)C[C@H](O)/C=C(C)/C=C/CNC(=O)/C=C/[C@@H](C)[C@@H](C(C)C)OC(=O)[C@@H]12.CC[C@H]1NC(=O)[C@@H](NC(=O)c2ncccc2O)[C@@H](C)OC(=O)[C@H](c2ccccc2)NC(=O)[C@@H]2CC(=O)[C@H](CS[C@@H]3CN4CCC3CC4)CN2C(=O)[C@H](Cc2ccc(N(C)C)cc2)N(C)C(=O)[C@@H]2CCCN2C1=O [QUINUPRISTIN/DALFOPRISTIN] ({Picolinoyl(3-OH)}-T[dAbu]P[NMePhe(4-NMe2)][X1][Phg]; ester 1-C)										1 µg/mL	1 µg/mL	0.5 µg/mL	8 µg/mL	0.5 µg/mL	8 µg/mL	0.5 µg/mL	0.5 µg/mL	
N[C@@H]1[C@H]2CN(c3nc4c(cc3F)c(=O)c(C(=O)O)cn4-c3ccc(F)cc3F)C[C@@H]12 [TROVAFLOXACIN]	0.05 µg/mL (≈ 0.12 µM)	0.013 µg/mL (≈ 0.0312 µM)	0.2 µg/mL (≈ 0.48 µM)	0.1 µg/mL (≈ 0.24 µM)	≤ 3 ng/mL	0.05 µg/mL (≈ 0.12 µM)	0.2 µg/mL (≈ 0.48 µM)	0.2 µg/mL (≈ 0.48 µM)	0.025 µg/mL (≈ 0.06 µM)									

Source: ChEMBL document CHEMBL1145781, “Synthesis and structure-activity relationships of 5-amino-6-fluoro-1-[(1R,2S)-2-fluorocyclopropan-1-yl]-8-methylquinolonecarboxylic acid antibacterials having fluorinated 7-[(3R)-3-(1-aminocyclopropan-1-yl)pyrrolidin-1-yl] substituents” (J Med Chem, 2003)
